Source: ChEMBL document CHEMBL3244396, “Synthesis and antileukemic activity of 5-substituted 2,3-dihydro-6,7-bis(hydroxymethyl)-1H-pyrrolizine diesters” (J Med Chem, 1977)

What was measured:
P388 [1] = test: Antitumor activity against mouse P388 cells allografted in female CDF1 mouse assessed as change in body weight at 27 mg/kg, ip administered daily for 9 days as saline with Tween-80 solution starting 24 hrs after tumor inoculation; type: functional; conditions: route intraperitoneal
Method in brief: (§1)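 Ascitic fluid carrying P388 cells was inoculated ip. Compound was given ip in nine daily doses, starting 24 h after inoculation, in Klucel (hydroxypropylcellulose) suspension or in saline with Tween-80. Body-weight difference (treated minus control) was recorded on day 5. Survival was scored as %T/C of median survival time, and 30-day survival counted as cure.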

P388 [2] = test: Antitumor activity against mouse P388 cells allografted in female CDF1 mouse assessed as disease cures by measuring 30-days host survival at 200 mg/kg, ip administered daily for 9 days as saline with Tween-80 solution starting 24 hrs after tumor inoculation relative to control; type: functional; conditions: route intraperitoneal
Method in brief: (§2)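 P388 ascitic cell inoculum given ip to CDF1 mice of the sex in each line. Nine daily ip doses in saline with Tween-80 as vehicle, starting 24 h after inoculation. Median survival time expressed as %T/C (>125 significant); "cure" defined as 30-day survival.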

P388 [3] = test: Antitumor activity against mouse P388 cells allografted in female CDF1 mouse assessed as disease cures by measuring 30-days host survival at 54 mg/kg, ip administered daily for 9 days as saline with Tween-80 solution starting 24 hrs after tumor inoculation relative to control; type: functional; conditions: route intraperitoneal; method in brief: as §2
Mus musculus [4] = test: Toxicity in female CDF1 mouse allografted with mouse P388 cells assessed as animal survival at 400 mg/kg, ip administered daily for 9 days as saline with Tween-80 solution starting 24 hrs after tumor inoculation; type: organism-based; design: dose 400 mg/kg, route intraperitoneal; conditions: in vivo
Method in brief: (§3)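 P-388 leukemia ascitic fluid implanted ip. Compound dosed ip in saline with Tween-80 vehicle, once daily for nine doses from 24 h after tumor inoculation. Acute toxicity scored as toxicity-day survivors per group. Survival was followed up to 30 days, with 30-day survival counted as "cure". Follows NCI screening protocols.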

P388 [5] = test: Antitumor activity against mouse P388 cells allografted in female CDF1 mouse assessed as disease cures by measuring 30-days host survival at 27 mg/kg, ip administered daily for 9 days as saline with Tween-80 solution starting 24 hrs after tumor inoculation relative to control; type: functional; conditions: route intraperitoneal; method in brief: as §2
P388 [6] = test: Antitumor activity against mouse P388 cells allografted in female CDF1 mouse assessed as disease cures by measuring 30-days host survival at 13.5 mg/kg, ip administered daily for 9 days as saline with Tween-80 solution starting 24 hrs after tumor inoculation relative to control; type: functional; conditions: route intraperitoneal; method in brief: as §2
P388 [7] = test: Antitumor activity against mouse P388 cells allografted in female CDF1 mouse assessed as change in body weight at 100 mg/kg, ip administered daily for 9 days as saline with Tween-80 solution starting 24 hrs after tumor inoculation; type: functional; conditions: route intraperitoneal; method in brief: as §1
P388 [8] = test: Antitumor activity against mouse P388 cells allografted in female CDF1 mouse assessed as change in body weight at 200 mg/kg, ip administered daily for 9 days as saline with Tween-80 solution starting 24 hrs after tumor inoculation; type: functional; conditions: route intraperitoneal; method in brief: as §1
P388 [9] = test: Antitumor activity against mouse P388 cells allografted in female CDF1 mouse assessed as disease cures by measuring 30-days host survival at 100 mg/kg, ip administered daily for 9 days as saline with Tween-80 solution starting 24 hrs after tumor inoculation relative to control; type: functional; conditions: route intraperitoneal; method in brief: as §2
Mus musculus [10] = test: Toxicity in female CDF1 mouse allografted with mouse P388 cells assessed as animal survival at 27 mg/kg, ip administered daily for 9 days as saline with Tween-80 solution starting 24 hrs after tumor inoculation; type: organism-based; design: dose 27 mg/kg, route intraperitoneal; conditions: in vivo; method in brief: as §3
P388 [11] = test: Antitumor activity against mouse P388 cells allografted in female CDF1 mouse assessed as change in body weight at 13.5 mg/kg, ip administered daily for 9 days as saline with Tween-80 solution starting 24 hrs after tumor inoculation; type: functional; conditions: route intraperitoneal; method in brief: as §1
P388 [12] = test: Antitumor activity against mouse P388 cells allografted in female CDF1 mouse assessed as change in body weight at 54 mg/kg, ip administered daily for 9 days as saline with Tween-80 solution starting 24 hrs after tumor inoculation; type: functional; conditions: route intraperitoneal; method in brief: as §1
Mus musculus [13] = test: Toxicity in female CDF1 mouse allografted with mouse P388 cells assessed as animal survival at 13.5 mg/kg, ip administered daily for 9 days as saline with Tween-80 solution starting 24 hrs after tumor inoculation; type: organism-based; design: dose 13.5 mg/kg, route intraperitoneal; conditions: in vivo; method in brief: as §3
Mus musculus [14] = test: Toxicity in female CDF1 mouse allografted with mouse P388 cells assessed as animal survival at 100 mg/kg, ip administered daily for 9 days as saline with Tween-80 solution starting 24 hrs after tumor inoculation; type: organism-based; design: dose 100 mg/kg, route intraperitoneal; conditions: in vivo; method in brief: as §3
P388 [15] = test: Antitumor activity against mouse P388 cells allografted in female CDF1 mouse assessed as change in body weight at 400 mg/kg, ip administered daily for 9 days as saline with Tween-80 solution starting 24 hrs after tumor inoculation; type: functional; conditions: route intraperitoneal; method in brief: as §1
Mus musculus [16] = test: Toxicity in female CDF1 mouse allografted with mouse P388 cells assessed as animal survival at 200 mg/kg, ip administered daily for 9 days as saline with Tween-80 solution starting 24 hrs after tumor inoculation; type: organism-based; design: dose 200 mg/kg, route intraperitoneal; conditions: in vivo; method in brief: as §3
Mus musculus [17] = test: Toxicity in female CDF1 mouse allografted with mouse P388 cells assessed as animal survival at 54 mg/kg, ip administered daily for 9 days as saline with Tween-80 solution starting 24 hrs after tumor inoculation; type: organism-based; design: dose 54 mg/kg, route intraperitoneal; conditions: in vivo; method in brief: as §3
P388 [18] = test: Antitumor activity against mouse P388 cells allografted in female CDF1 mouse assessed as disease cures by measuring 30-days host survival at 400 mg/kg, ip administered daily for 9 days as saline with Tween-80 solution starting 24 hrs after tumor inoculation relative to control; type: functional; conditions: route intraperitoneal; method in brief: as §2

Work on `OCc1c(CO)c(-c2ccc(Cl)c(Cl)c2)n2c1CCC2` yielded an Activity (P388 [1]) of -0.3 g, a T/C (P388 [2]) of 116% and a T/C (P388 [3]) of 109%. For the same compound, the Activity (Mus musculus [4]) was “Non-toxic”, the T/C (P388 [5]) was 109% and the T/C (P388 [6]) was 107%. It also gave an Activity (P388 [7]) of 0.5 g, an Activity (P388 [8]) of -0.9 g and a T/C (P388 [9]) of 116%. The Activity (Mus musculus [10]) was “Non-toxic”, the Activity (P388 [11]) was 0 g and the Activity (P388 [12]) was -0.6 g. For the same compound, the Activity (Mus musculus [13]) was “Non-toxic”, the Activity (Mus musculus [14]) was “Non-toxic” and the Activity (P388 [15]) was -1 g. For the same compound, the Activity (Mus musculus [16]) was “Non-toxic”, the Activity (Mus musculus [17]) was “Non-toxic” and the T/C (P388 [18]) was 127%.
